Holding throughout (format): biochemical, Lacticaseibacillus casei
What all share (conditions): 80 mM sodium acetate pH 4.0, 37 °C

The test system of experiment [1] is LBCZ_0230. Nature of the experiment: D-galactose release, L-arabinose/D-galactose assay kit. The essentials:
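Recombinant C-terminally His6-tagged enzyme was expressed in E. coli BL21(DE3) and Ni²⁺-affinity purified. Lacto-N-biose I or galacto-N-biose at 0.1-2 mM was reacted with enzyme at 37 °C for 10 min. Reactions were stopped at 80 °C for 3 min and D-galactose was quantified. Km came from Michaelis-Menten nonlinear regression, as mean ± SD of three independent experiments.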

The test system of experiment [2] is LBCZ_0230. Nature of the experiment: p-nitrophenol release, A400. A digest of the protocol: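 Purified recombinant His6-tagged enzyme (E. coli BL21(DE3), Ni²⁺ column) was assayed on p-nitrophenyl β-D-galactopyranoside over 0.0125-0.5 mM. Incubation ran at 37 °C for 10 min and was quenched with 1 M Na₂CO₃. p-Nitrophenol was measured at A400. Km was obtained by nonlinear Michaelis-Menten fitting, as mean ± SD of three independent experiments.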

Experiment [3] deals with LBCZ_0230. Put plainly: o-nitrophenol release, A400. A digest of the protocol: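 The enzyme was C-terminally His6-tagged, expressed in E. coli BL21(DE3) and purified on Ni²⁺ affinity. Protein was quantified by amino acid analysis. o-Nitrophenyl β-D-galactopyranoside at 0.05-1 mM was incubated with enzyme at 37 °C for 10 min and stopped with 1 M Na₂CO₃. Released o-nitrophenol was read at A400. Km was fitted by nonlinear Michaelis-Menten regression from three independent experiments (mean ± SD).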

As usually defined, the Km is the substrate concentration at which the rate is half of its maximum. With `CC(=O)N[C@H]1C(O)O[C@H](CO)[C@H](O)[C@@H]1O[C@@H]1O[C@H](CO)[C@H](O)[C@H](O)[C@H]1O` (stereo partly shown) [GNB], the Km in the experiment with LBCZ_0230 [1] is 707 ± 18 µM.
For `CC(=O)N[C@H]1C(O)O[C@H](CO)[C@@H](O)[C@@H]1O[C@@H]1O[C@H](CO)[C@H](O)[C@H](O)[C@H]1O` (stereo partly shown) [LNB], the Km in the experiment with LBCZ_0230 [1] was 238 ± 5 µM.
Consider `O=[N+]([O-])c1ccc(O[C@@H]2O[C@H](CO)[C@H](O)[C@H](O)[C@H]2O)cc1` [pNPGal], for which the Km in the experiment on LBCZ_0230 [2] was determined as 20.9 ± 1.3 µM.
Take `O=[N+]([O-])c1ccccc1O[C@@H]1O[C@H](CO)[C@H](O)[C@H](O)[C@H]1O` [oNPGal]: the Km with LBCZ_0230 [3] came to 50.1 ± 2.3 µM.
